# L major viab: Leishmania major promastigote growth inhibition, primary screen | inhibition, % at 10 µM | Leishmania major promastigotes, resazurin fluorescence viability | AID 1063, 2008 | hit rate 9% among 200,000; in the data active = inhibition above about 50%;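 note: promastigotes grown with compound for 44 hours at 28 °C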
# MT stabilizer: microtubule stabilizers in HeLa cells, primary screen, imaging, high-content imaging. HeLa tubulin immunostaining HCS, 24 h; share of cells brighter than vehicle mean+2SD. % tubulin-high responders, % at 10 µM. hit rate 0.83% among 200,000;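 active = plate Z-score above 3 for both tubulin-high and condensed-nucleus cell shares, with cell loss under 80%, at 10 µM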;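 note: anti alpha tubulin signal scored within the nucleus-defined area of each cell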
# b-catenin transl: modulators of beta-catenin nuclear translocation, primary screen, imaging, HeLa cells, immunofluorescence, high-content; nuclear translocation activity, % at 5 µM; hit rate 0.3% among 190,000;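 active = nuclear translocation activity above 50% at 5 µM, with a well cell count of 50 or more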;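 note: per-cell ratio of nuclear to cytoplasmic median beta-catenin stain intensity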
#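 Test system: human HeLa cells, native beta-catenin. Compound dosing: 5 µM primary single dose, 0.1% DMSO, 0.02–20 µM confirmation series. Incubation: compound exposure 24 h at 37°C. Detection: beta-catenin immunostaining with DAPI counterstain, 20x imaging, 6 fields/well. Read-out basis: Nuclear/cytoplasmic beta-catenin signal ratio, % activation.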
# Autophagy HCS: autophagy modulators in MEF cells, primary screen, imaging, high-content, MEF GFP-LC3. calls only at 10 µM (by protocol). MEF GFP-LC3 puncta imaging; test concentration mostly 10 µM. hit rate 0.98% among 190,000;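 active = percentage of spot-positive cells more than 3 SD above its plate mean, without a fluorescence outlier flag or 80% toxicity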
# Dynein cargo inh: inhibitors of GR-EGFP nuclear translocation, primary screen, dynein cargo transport inhibitor project, imaging, high-content, 3617.4 mouse cells; test concentration mostly 20 µM; stimulated with dexamethasone, 1 µM; hits give low values; z-score, hits read low; hit rate 0.47% among 220,000; AID 1381, 2008;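 active = plate z-score of nuclear minus cytoplasmic receptor signal below a set negative limit, without overly bright fluorescence or cell loss, cut at about -3.5 in these data, passing the limit was not always enough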;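 note: z-score of nuclear minus cytoplasmic ring GR-EGFP intensity difference per well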
#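 Also added: dexamethasone, 1.0 µM final. Medium: tet-free, stripped-serum medium. Detection: fixed, Hoechst-stained cells imaged at 10x for EGFP. Read-out: nuclear-to-cytoplasmic GR-EGFP distribution per well. Times: induction 48 h, compound 1 h, agonist 30 min.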
# CHOP inh: inhibitors of CHOP promoter induction, primary screen, cell-based, unfolded protein response, luciferase reporter | hit rate 3.8% among 220,000 | CHO-K1 CHOP-promoter luciferase, tunicamycin-induced, 15-18 h | inhibition, % at 10 µM;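 active = compounds that reduced the stress-induced luciferase reporter signal by more than about 70% of percent inhibition, limit read from the data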
# Hits are given with their value; 0 = inactive; - = no result shown; + = active, no number. Rows were chosen to be rich in hits. Some 12% of all compounds tested hit in one or more screens of this group.
SMILES,L major viab,MT stabilizer,b-catenin transl,Autophagy HCS,Dynein cargo inh,CHOP inh
Oc1ccccc1Nc1nc(NCc2ccccc2)c2ccccc2n1,100,0,0,0,0,0
Nc1cccc(C(=O)Nc2ccc3nc(-c4cccnc4)[nH]c3c2)c1,0,0,0,0,0,0
CC(C)(C)OC(=O)N[C@@H](Cc1ccccc1)c1nnc(S(=O)(=O)Cc2cccc(F)c2)o1,0,0,0,0,0,0
O=C1OCCN1/N=C/c1ccc([N+](=O)[O-])o1,93.3,0,-,0,0,0
COc1ccc(-c2cc(C(=O)N3CCN(c4ccccc4)CC3)c3ccccc3n2)cc1,0,17,113,0,0,0
CC(NS(=O)(=O)/C=C/c1ccccc1)C(=O)NCCc1ccc(S(N)(=O)=O)cc1 (stereo unspecified),0,0,0,0,0,0
CCOC(=O)N1CCC(N2CCCC(CO)(Cc3ccccc3C)C2)CC1 (stereo unspecified),88,0,0,0,0,0
COc1ccc(N2CCN(C(=O)c3ccc(NS(=O)(=O)c4cccs4)cc3)CC2)cc1,0,0,0,0,0,0
Cc1cccc(NC(=O)c2nc[nH]c2C(=O)N[C@@H](C)C(=O)OCc2ccccc2)c1,-,-,0,-,0,89.7
CCOC(=O)C1CCN(Cc2ccc(F)cc2F)CC1,89.4,0,0,0,0,0
CC(=O)c1ccc(N2CCC(C(=O)O)CC2)cc1,0,0,0,0,0,0
CCCCNCCOCCOc1ccc(C)cc1Br,98,0,0,0,0,0
O=C(CSc1nc(-c2ccccc2)c(-c2ccccc2)[nH]1)Nc1nccs1,97.6,0,0,0,0,0
COc1cc(NC(=O)c2ccco2)c(OC)cc1NC(=O)Nc1ccccc1Cl,72,0,0,0,0,0
COc1ccc(C(=O)C2CCCN(Cc3ccc(C#CCCO)cc3)C2)c(OC)c1 (stereo unspecified),0,0,0,0,0,0
COc1ccccc1NC(=O)c1ccc(NC(=O)CSc2nnnn2C)cc1,0,0,0,0,0,0
Cc1ccc(C)c(CSc2nc3[nH]ncc3c(=O)[nH]2)c1,0,22.9,0,0,0,0
O=C1OCCC1Sc1nnnn1-c1ccc(Cl)cc1 (stereo unspecified),0,0,0,0,0,0
Nc1ccc(C(=O)OCC(=O)Nc2ccc3c(c2)OCO3)cc1[N+](=O)[O-],69.3,0,-,0,0,0
C/C=C/C=C\C(=O)Nc1cccc(C2=NOC3(C2)C[C@@H](C(N)=O)N(C(=O)c2cc([N+](=O)[O-])cc([N+](=O)[O-])c2C)C3)c1 (stereo partly specified),-,-,0,-,0,0
NC(=S)Nc1ccc(Cl)cc1Cl,-,-,0,-,0,0
Nc1ccc(C23CC4CC(CC(CO)(C4)C2)C3)cc1,0,0,0,0,0,0
CCOC(=O)c1sc(NC(=O)CSc2nc(C)cc(-c3ccccc3)n2)c(C#N)c1C,0,0,0,0,0,0
O=P(C1=C(N2CCOCC2)/C(=C\c2ccccc2)CC1)(N1CCOCC1)N1CCOCC1,0,0,0,0,0,0
O=C(CCNC(=O)c1ccco1)Nc1ccccc1N1CCOCC1,0,0,0,0,0,0
SMILES,L major viab,MT stabilizer,b-catenin transl,Autophagy HCS,Dynein cargo inh,CHOP inh
CC1(C(=O)NCc2ccc(Cl)c(Cl)c2)Oc2cccnc2NC1=O (stereo unspecified),0,0,0,0,0,0
CCN(CC)S(=O)(=O)c1cccc(-c2nnc(SCC(=O)c3ccc(Cl)s3)n2C)c1,78,0,0,0,0,0
Cc1ccc(S(=O)(=O)N/N=C/c2ccccc2O)cc1[N+](=O)[O-],0,0,0,+,0,0
COc1ccc(CCN=C(NS(=O)(=O)c2ccc(Cl)cc2)c2ccccc2)cc1,66,0,0,0,0,0
COc1ccc(C2C(Oc3ccccc3)C(=O)N2c2cc(C)ccc2C)cc1OC (stereo unspecified),0,0,-,0,0,0
CC(C)c1cccc(C(C)C)c1NC(=O)Cn1c(=O)cnc2ccccc21,92,0,0,0,0,0
COc1ccc(NCc2ccc([N+](=O)[O-])s2)cc1,73,0,0,0,0,0
CC(=O)c1sc(NC(=O)c2cc(-c3ccccc3)nn2-c2ccccc2)nc1C,0,0,0,0,0,0
CC(C)Oc1cccc(C(=O)C2CCCN(C(=O)c3ccnn3C)C2)c1 (stereo unspecified),0,0,0,0,0,0
CCc1ccc(-n2cc(-c3ccc(F)cc3)[n+]3c2SCCC3)cc1,100.5,0,0,0,0,0
CCOC(=O)N1CCC(NC(=O)CCS(=O)(=O)c2ccc3c(c2)CCN3C(=O)CC)CC1,0,0,0,0,0,0
Cc1cccc(N2CCc3c2nc2ccc(Br)cc2c3N)c1,100,0,0,0,0,0
O=C(Nc1ccc2c(c1)OCO2)C1Cc2ccccc2CN1S(=O)(=O)c1cccs1 (stereo unspecified),99,0,0,0,0,0
Cc1cccc(NC(=O)NNC(=O)c2cc3ccccc3cc2O)c1C,0,0,0,0,0,0
COc1cccc(-c2cc(C(=O)Nc3cc(OC)c(OC)c(OC)c3)no2)c1,51,49,-,0,0,-
CCN1CCN(c2cc(C)c3cc(NC(=O)c4cccs4)ccc3n2)CC1,-,-,0,-,0,0
CCOC(=O)C1(Cc2cccc(OC)c2)CCN(Cc2cnc(N)nc2)CC1,0,0,0,0,0,0
Cc1ccc2oc(C(=O)Nc3c(C)n(C)n(-c4ccccc4)c3=O)c(C)c2c1,0,0,-,0,0,-
CC(C)CNC(=O)c1ccccc1NC(=O)/C=C/c1cccc([N+](=O)[O-])c1,53,0,0,0,0,0
Nc1nc(CN2CCN(Cc3ccc4c(c3)OCO4)CC2)nc(Nc2ccccc2)n1,71.5,0,0,0,0,0
CCOC(=O)N1CCC(N2CCN(S(=O)(=O)c3ccc4ccccc4c3)CC2)CC1,97.6,0,-,0,0,0
CC(=O)Nc1ccc(N2CCc3c(C)c(C#N)c4nc5ccccc5n4c32)cc1,0,0,0,+,0,0
COc1ccc(C(C)=O)cc1COc1nc(C)nc2ccccc12,0,15,0,0,0,0

# Screens as filed in PubChem BioAssay.
